In ChEMBL document CHEMBL1124128, “Angiotensin-converting enzyme inhibitors. Mercaptan, carboxyalkyl dipeptide, and phosphinic acid inhibitors incorporating 4-substituted prolines” (J Med Chem, 1988):
Values belong to the molecule of their own block, whether it stands above or below them.

How the values were obtained:
Rattus norvegicus [1] = experiment: % Inhibition of angiotensin-I induced pressor response in normotensive rats after peroral dosing of 0.5 umol/kg; format: functional; details: po
Method in brief: (§1)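 Conscious, unrestrained catheterized male Sprague–Dawley rats (225–275 g) had direct aortic pressure recording. Baseline pressor responses were taken to AI (310 ng/kg iv) and AII (100 ng/kg iv). Compound was given orally in water, 5% NaHCO3 or 1% agar suspension. AI and AII responses were then tracked up to 280 min. Maximum % inhibition is the mean response of four animals per dose.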

Rattus norvegicus [2] = experiment: % Inhibition of angiotensin-I induced pressor response in normotensive rats after peroral dosing of 15 umol/kg; format: functional; details: po; method in brief: as §1
Rattus norvegicus [3] = experiment: % Inhibition of angiotensin-I induced pressor response in normotensive rats after intravenous dosing of 0.15 umol/kg; format: functional
Method in brief: (§2)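 Conscious, unrestrained male Sprague–Dawley rats (225–275 g) with indwelling aortic and vena caval catheters, allowed at least 2 weeks of recovery. Aortic pressure recorded directly. Baseline pressor responses to AI (310 ng/kg iv) and AII (100 ng/kg iv) were taken first. Compound was given iv in 0.1 mL water or 5% NaHCO3, and responses were followed for up to 70 min. Maximum % inhibition is the mean of four animals per dose.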

Rattus norvegicus [4] = experiment: % Inhibition of angiotensin-I induced pressor response in normotensive rats after intravenous dosing of 0.015 umol/kg; format: functional
Method in brief: (§3)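 Male Sprague–Dawley rats (225–275 g) fitted with indwelling abdominal aorta and vena cava catheters, recovered at least 2 weeks, then tested conscious and unrestrained. Aortic pressure was recorded directly. Pressor responses to AI (310 ng/kg iv) and AII (100 ng/kg iv) were taken before dosing. Compound was given iv in water or 5% NaHCO3, and responses were followed up to 70 min. Maximum % inhibition is the mean of four animals per dose.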

Rattus norvegicus [5] = experiment: % Inhibition of angiotensin-I induced pressor response in normotensive rats after peroral dosing of 1.5 umol/kg; format: functional; details: po; method in brief: as §1
Rattus norvegicus [6] = experiment: % Inhibition of angiotensin-I induced pressor response in normotensive rats after peroral dosing of 5 umol/kg; format: functional; details: po; method in brief: as §1
Rattus norvegicus [7] = experiment: % Inhibition of angiotensin-I induced pressor response in normotensive rats after intravenous dosing of 0.05 umol/kg; format: functional; method in brief: as §3
[8] = biological target: T1, Angiotensin-converting enzyme (Rattus norvegicus, UniProt P47820); experiment: In vitro inhibitory activity against angiotensin I converting enzyme of rats.; details: read-out: I50
T1 sequence (P47820 whole entry): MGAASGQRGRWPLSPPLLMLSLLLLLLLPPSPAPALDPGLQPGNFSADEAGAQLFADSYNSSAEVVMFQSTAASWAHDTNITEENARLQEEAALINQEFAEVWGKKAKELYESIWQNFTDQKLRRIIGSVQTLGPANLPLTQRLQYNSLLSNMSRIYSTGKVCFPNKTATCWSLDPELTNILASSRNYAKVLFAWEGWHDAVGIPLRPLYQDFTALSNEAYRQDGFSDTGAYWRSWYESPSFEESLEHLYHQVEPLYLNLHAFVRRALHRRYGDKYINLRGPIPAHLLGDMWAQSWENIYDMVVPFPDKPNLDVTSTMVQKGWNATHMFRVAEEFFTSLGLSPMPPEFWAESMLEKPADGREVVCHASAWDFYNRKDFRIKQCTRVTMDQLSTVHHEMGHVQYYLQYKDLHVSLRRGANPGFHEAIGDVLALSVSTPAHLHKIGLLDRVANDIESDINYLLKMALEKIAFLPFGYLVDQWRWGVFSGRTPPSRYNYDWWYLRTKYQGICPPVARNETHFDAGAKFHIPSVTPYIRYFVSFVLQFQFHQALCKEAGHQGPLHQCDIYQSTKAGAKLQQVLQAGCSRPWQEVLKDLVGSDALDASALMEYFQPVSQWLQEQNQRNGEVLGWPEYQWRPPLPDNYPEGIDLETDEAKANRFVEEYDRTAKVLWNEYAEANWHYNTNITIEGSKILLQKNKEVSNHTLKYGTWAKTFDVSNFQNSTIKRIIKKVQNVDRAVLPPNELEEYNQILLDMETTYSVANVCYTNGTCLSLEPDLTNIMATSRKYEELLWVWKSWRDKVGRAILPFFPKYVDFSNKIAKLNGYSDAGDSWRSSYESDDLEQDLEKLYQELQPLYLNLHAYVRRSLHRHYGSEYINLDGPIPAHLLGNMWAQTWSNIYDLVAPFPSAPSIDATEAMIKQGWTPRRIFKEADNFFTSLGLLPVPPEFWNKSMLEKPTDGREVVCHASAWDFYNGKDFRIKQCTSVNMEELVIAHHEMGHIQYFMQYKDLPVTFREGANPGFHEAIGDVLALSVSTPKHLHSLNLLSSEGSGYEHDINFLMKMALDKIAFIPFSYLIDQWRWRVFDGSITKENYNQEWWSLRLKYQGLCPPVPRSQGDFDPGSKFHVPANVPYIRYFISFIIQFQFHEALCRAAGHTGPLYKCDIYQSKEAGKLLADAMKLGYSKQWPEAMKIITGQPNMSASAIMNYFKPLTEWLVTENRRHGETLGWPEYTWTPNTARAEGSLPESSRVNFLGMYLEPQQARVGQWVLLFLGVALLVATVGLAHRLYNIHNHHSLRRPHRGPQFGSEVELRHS

Rattus norvegicus [9] = experiment: % Inhibition of angiotensin-I induced pressor response in normotensive rats after intravenous dosing of 0.5 umol/kg; format: functional; method in brief: as §2
[10] = biological target: T2, Angiotensin-converting enzyme (Rattus norvegicus) (UniProt P47820); experiment: In vitro inhibition of rat Angiotensin I converting enzyme
T2 sequence (whole entry): T1 sequence (P47820 whole entry)

Rattus norvegicus [11] = experiment: % Inhibition of angiotensin-I induced pressor response in normotensive rats after intravenous dosing of 1.5 umol/kg; format: functional; method in brief: as §2
Rattus norvegicus [12] = experiment: % Inhibition of angiotensin-I induced pressor response in normotensive rats after intravenous dosing of 5 umol/kg; format: functional; method in brief: as §2

SMILES: C[C@H](CS)C(=O)N1C[C@@H](Oc2ccccc2)C[C@H]1C(=O)O
IC50 [8]: 97 nM

SMILES: CO[C@H]1C[C@@H](C(=O)O)N(C(=O)CP(=O)(O)CCCCc2ccccc2)C1
inhibition in vivo at 0.5 µmol/kg (Rattus norvegicus [9]): 90% | inhibition in vivo at 0.15 µmol/kg (Rattus norvegicus [3]): 55% | inhibition in vivo at 0.05 µmol/kg (Rattus norvegicus [7]): 16% | T50 [10]: 60 nM

SMILES: C[C@H](CS)C(=O)N1C[C@@H](S(=O)(=O)c2ccccc2)C[C@H]1C(=O)O
IC50 [8]: 28 nM

SMILES: O=C(O)[C@@H]1C[C@H](Sc2ccccc2)CN1C(=O)CP(=O)(O)CCCCc1ccccc1
inhibition in vivo at 0.5 µmol/kg (Rattus norvegicus [9]): 34% | inhibition in vivo at 0.15 µmol/kg (Rattus norvegicus [3]): 27% | inhibition in vivo at 1.5 µmol/kg (Rattus norvegicus [11]): 65% | T50 [10]: 20 nM | inhibition in vivo at 5 µmol/kg (Rattus norvegicus [12]): 88%

SMILES: C[C@H](CS)C(=O)N1C[C@@H](c2ccccc2)C[C@H]1C(=O)O
IC50 [8]: 30 nM

SMILES: CS[C@H]1C[C@@H](C(=O)O)N(C(=O)CP(=O)(O)CCCCc2ccccc2)C1
inhibition in vivo at 0.5 µmol/kg (Rattus norvegicus [9]): 69% | inhibition in vivo at 0.15 µmol/kg (Rattus norvegicus [3]): 29% | inhibition in vivo at 1.5 µmol/kg (Rattus norvegicus [11]): 89% | T50 [10]: 32 nM

SMILES: C[C@H](CS)C(=O)N1C[C@@H](Sc2ccc(F)cc2)C[C@H]1C(=O)O
IC50 [8]: 17 nM

SMILES: C[C@H](CS)C(=O)N1C[C@@H]([S+]([O-])c2ccccc2)C[C@H]1C(=O)O (stereo partly specified)
IC50 [8]: 46 nM

SMILES: C[C@H](CS)C(=O)N1C[C@H](O)C[C@H]1C(=O)O
IC50 [8]: 26 nM

Further molecules by falling IC50 [8], results first:

IC50 [8]: 16 nM
SMILES: C[C@H](CS)C(=O)N1CC(=O)C[C@H]1C(=O)O

IC50 [8]: 13 nM
SMILES: C[C@H](CS)C(=O)N1C[C@@H](Oc2ccc3ccccc3c2)C[C@H]1C(=O)O

IC50 [8]: 11 nM
SMILES: C[C@H](CS)C(=O)N1C[C@@H](Sc2ccc(Cl)cc2)C[C@H]1C(=O)O

IC50 [8]: 8.6 nM
SMILES: C[C@H](CS)C(=O)N1C[C@@H](O)C[C@H]1C(=O)O

IC50 [8]: 8 nM
SMILES: C[C@H](CS)C(=O)N1C[C@@H](Sc2ccccc2)C[C@H]1C(=O)O [ZOFENOPRILAT]

IC50 [8]: 5 nM
SMILES: C[C@H](N[C@@H](CCc1ccccc1)C(=O)O)C(=O)N1C[C@@H](C2CCCCC2)C[C@H]1C(=O)O
inhibition in vivo at 0.15 µmol/kg (Rattus norvegicus [3]): 92% | inhibition in vivo at 0.015 µmol/kg (Rattus norvegicus [4]): 21% | inhibition in vivo at 0.05 µmol/kg (Rattus norvegicus [7]): 48%

IC50 [8]: 2.9 nM
SMILES: C[C@H](CS)C(=O)N1CC2(C[C@H]1C(=O)O)OCCO2

IC50 [8]: 2 nM
SMILES: C[C@H](N[C@@H](CCc1ccccc1)C(=O)O)C(=O)N1C[C@@H](Sc2ccccc2)C[C@H]1C(=O)O
inhibition in vivo at 0.5 µmol/kg (Rattus norvegicus [1]): 23% | inhibition in vivo at 15 µmol/kg (Rattus norvegicus [2]): 78% | inhibition in vivo at 0.15 µmol/kg (Rattus norvegicus [3]): 85% | inhibition in vivo at 0.015 µmol/kg (Rattus norvegicus [4]): 20% | inhibition in vivo at 1.5 µmol/kg (Rattus norvegicus [5]): 31% | inhibition in vivo at 5 µmol/kg (Rattus norvegicus [6]): 67% | inhibition in vivo at 0.05 µmol/kg (Rattus norvegicus [7]): 43%

IC50 [8]: 2 nM
SMILES: C[C@H](CS)C(=O)N1C[C@@H](C2CCCCC2)C[C@H]1C(=O)O

IC50 [8]: 2 nM
SMILES: C[C@H](N[C@@H](CCc1ccccc1)C(=O)O)C(=O)N1C[C@H](Sc2ccccc2)C[C@H]1C(=O)O
inhibition in vivo at 0.015 µmol/kg (Rattus norvegicus [4]): 57% | inhibition in vivo at 0.05 µmol/kg (Rattus norvegicus [7]): 94%
